{"data": "Experimental data gathered from unrelated publications", "organism": "Escherichia coli", "effect on": "microbial growth", "note": "Protocols differ between the studies behind these lines."}
{"SMILES": "CC(C)Oc1c(NC(=O)c2ccc(NC(=O)[C@H](CC(N)=O)NC(=O)c3ccc(NC(=O)c4ccc(F)cc4)cc3)cc2)ccc(C(=O)Nc2ccc(C(=O)O)cc2)c1O", "test system": "DSM1116", "MIC": "0.5 µg/mL"}
{"SMILES": "CN[C@H](CC(C)C)C(=O)N[C@H]1C(=O)N[C@@H](CC(N)=O)C(=O)N[C@H]2C(=O)N[C@H]3C(=O)N[C@H](C(=O)N[C@H](C(=O)O)c4cc(O)cc(O)c4-c4cc3ccc4O)[C@H](O)c3ccc(c(Cl)c3)Oc3cc2cc(c3O[C@@H]2O[C@H](CO)[C@@H](O)[C@H](O)[C@H]2O[C@H]2C[C@](C)(N)[C@H](O)[C@H](C)O2)Oc2ccc(cc2Cl)[C@H]1O", "assay": "broth dilution", "test system": "ATCC25922", "setting": "18 h", "MIC": "> 32 µg/mL"}
{"SMILES": "Oc1ccc(Br)cc1-c1nc2ccccc2[nH]1", "assay": "broth dilution", "test system": "ATCC25922", "MIC": "64 µg/mL"}
{"SMILES": "N=C(N)c1ccc(OCCCCCCCCCCCOc2ccc(C(=N)N)cc2)cc1", "test system": "BW25113", "MIC": "50 µg/mL"}
{"SMILES": "CCCc1nc(Cl)c2c(c1O)C(=O)C1=C(O)[C@]3(O)C(=O)C(C(N)=O)=C(O)[C@@H](N(C)C)[C@@H]3C[C@@H]1C2.Cl", "assay": "broth dilution", "test system": "ATCC25922", "MIC": "16 µg/mL"}
{"SMILES": "Cc1ccc2nc(-c3ccco3)n(Cc3ccccc3)c2c1", "assay": "broth dilution", "test system": "ATCC25922", "MIC": "128 µg/mL"}
{"SMILES": "O=C(O)c1cn(C2CC2)c2cc(N3CCNCC3)c(F)cc2c1=O", "assay": "broth dilution", "test system": "ATCC10536", "setting": "18 h", "MIC": "≤ 1 µg/mL"}
{"SMILES": "CC(C)Oc1c(NC(=O)c2ccc(NC(=O)[C@H](CC(N)=O)NC(=O)c3ccc(NC(=O)Cc4ccc(C#N)cc4)cc3)cc2)ccc(C(=O)Nc2ccc(C(=O)O)cc2)c1O", "test system": "DSM1116", "MIC": "1 µg/mL"}
{"SMILES": "CN(C)c1ccc(-c2nc3ccccc3[nH]2)cc1", "assay": "broth dilution", "test system": "ATCC25922", "MIC": "64 µg/mL"}
{"SMILES": "CC(C)Oc1c(NC(=O)c2ccc(NC(=O)[C@H](CC(N)=O)NC(=O)c3ccc(NC(=O)c4ccccc4[N+](=O)[O-])cc3)cc2)ccc(C(=O)Nc2ccc(C(=O)O)cc2)c1O", "test system": "DSM1116", "MIC": "8 µg/mL"}
{"SMILES": "N=C(N)c1ccccc1OCc1ccccc1COc1ccccc1C(=N)N", "assay": "broth dilution", "test system": "BW25113", "MIC": "> 200 µg/mL"}
{"SMILES": "O=C(Nc1ccc([N+](=O)[O-])cc1F)c1ccccc1O", "assay": "broth dilution", "test system": "ATCC25922", "MIC": "> 64 µg/mL"}
{"SMILES": "Cc1ccc2nc(-c3ccc(Cl)c(Cl)c3)n(Cc3ccccc3)c2c1", "assay": "broth dilution", "test system": "ATCC25922", "MIC": "32 µg/mL"}
{"SMILES": "COc1cc(Cc2cnc(N)nc2N)cc(OC)c1OC", "assay": "broth dilution", "setting": "24 h", "MIC": "> 32 µg/mL"}
{"SMILES": "Cc1ccc2nc(-c3ccc(Cl)cc3)[nH]c2c1", "assay": "broth dilution", "test system": "ATCC25922", "MIC": "256 µg/mL"}
{"SMILES": "CC(C)Oc1c(NC(=O)c2ccc(NC(=O)[C@H](CC(N)=O)NC(=O)c3ccc(NC(=O)c4ccc(C#N)cc4)cc3)cc2)ccc(C(=O)Nc2cc(C(=O)O)n(C)c2)c1O", "test system": "DSM1116", "MIC": "0.5 µg/mL"}
{"SMILES": "Cc1cc(=O)[nH]n1C(=O)c1ccc(-n2c(C)ccc2C)cc1", "assay": "broth dilution", "test system": "ATCC10536", "setting": "18 h", "MIC": "250 µg/mL"}
{"SMILES": "CO[C@@H](C(N)=O)[C@H](NC(=O)c1ccc(NC(=O)c2ccc(C#N)cc2)cc1)C(=O)Nc1ccc(C(=O)Nc2ccc(C(=O)Nc3ccc(C(=O)O)cc3)c(O)c2OC(C)C)cc1", "test system": "DSM1116", "MIC": "< 0.03 µg/mL"}
{"SMILES": "COc1cc(Cc2cnc(N)nc2N)cc(OC)c1OC", "MIC": "~0.2 µM"}
{"SMILES": "N=C(N)c1ccc(OCCCCCOc2ccc(C(=N)N)cc2)cc1", "assay": "broth dilution", "test system": "BW25113", "MIC": "200 µg/mL"}
{"SMILES": "O=[N+]([O-])c1ccc(O)c2ncccc12", "assay": "broth dilution", "test system": "ATCC25922", "MIC": "2 µg/mL"}
{"SMILES": "CCn1cc(C(=O)O)c(=O)c2cc(F)c(N3CCNCC3)cc21", "assay": "broth dilution", "test system": "ATCC10536", "setting": "18 h", "MIC": "≤ 1 µg/mL"}
{"SMILES": "NC1CCCCc2c1[nH]c1ccc(Cl)c(Cl)c21 (stereo not drawn)", "assay": "broth dilution", "test system": "ATCC25922", "MIC": "16 µg/mL"}
{"SMILES": "C[C@H](CCC(=O)NCCCNCCCCNCCCN)[C@H]1CC[C@H]2[C@@H]3CC[C@@H]4C[C@H](O)CC[C@]4(C)[C@H]3CC[C@]12C", "assay": "broth dilution", "test system": "MG1655", "setting": "20 h", "MIC": "128 µg/mL"}
{"SMILES": "Cc1c(CN(C)C(=O)/C=C/c2cnc3c(c2)CC(CCN)C(=O)N3)oc2ccccc12.Cl (stereo not drawn)", "assay": "broth dilution", "test system": "MG1655", "setting": "clinical isolate", "MIC": "8 µg/mL"}
{"SMILES": "C=CCn1c(-c2ccc(OC)c(OC)c2)nc2ccccc21", "assay": "broth dilution", "test system": "ATCC25922", "MIC": "128 µg/mL"}
{"SMILES": "Cc1cc(C#N)ccc1C(=O)Nc1ccc(C(=O)N[C@@H](CC(N)=O)C(=O)Nc2ccc(C(=O)Nc3ccc(C(=O)Nc4ccc(C(=O)O)cc4)c(O)c3OC(C)C)cc2)cc1", "test system": "DSM1116", "MIC": "0.5 µg/mL"}
{"SMILES": "CCCCCCC/C=C/C(=O)N1C(=O)/C(=C(\\O)c2ccccc2)C(=O)C1CC(C)C (stereo not drawn)", "test system": "K12, K12", "MIC": "> 200 µg/mL"}
{"SMILES": "c1ccc(NCc2ccc(Oc3ccccn3)cc2)cc1", "MIC": "> 25 µg/mL"}
{"SMILES": "CN(C)[C@@H]1C(O)=C(C(N)=O)C(=O)[C@@]2(O)C(O)=C3C(=O)c4c(O)cccc4[C@@](C)(O)[C@H]3C[C@@H]12", "test system": "ATCC25922", "MIC": "4 µg/mL"}
{"SMILES": "O=C(O)c1cn(C2CC2)c2cc(N3CCNCC3)c(F)cc2c1=O", "assay": "broth dilution", "setting": "24 h", "MIC": "4.72 µM"}
{"SMILES": "C[C@H]1COc2c(N3CCN(C)CC3)c(F)cc3c(=O)c(C(=O)O)cn1c23", "assay": "broth dilution", "test system": "ATCC25922", "MIC": "0.25 µg/mL"}
{"SMILES": "CC(C)Oc1c(NC(=O)c2ccc(NC(=O)[C@H](CC(N)=O)NC(=O)c3ccc(NC(=O)c4ccc(NC(N)=O)cc4)cc3)cc2)ccc(C(=O)Nc2ccc(C(=O)O)cc2)c1O", "test system": "DSM1116", "MIC": "0.5 µg/mL"}
{"SMILES": "N=C(N)c1ccc(OCc2cccc(COc3ccc(C(=N)N)cc3)c2)cc1", "assay": "broth dilution", "test system": "ATCC25922", "MIC": "200 µg/mL"}
{"SMILES": "Clc1cccc(NCc2ccc(Oc3ccccn3)cc2)c1", "MIC": "> 25 µg/mL"}
{"SMILES": "CCOc1ccc(-c2nc3cc(-c4nc5cc(N6CCN(C)CC6)ccc5[nH]4)ccc3[nH]2)cc1", "assay": "broth dilution", "test system": "25922", "setting": "24 h", "MIC": "8 to 16 µg/mL"}
{"SMILES": "COc1c(C)c(OC)c2c(c1C)OC(c1ccccc1)CC2=O (stereo not drawn)", "assay": "broth dilution", "test system": "ATCC25922", "MIC": "5000 µg/mL"}
{"SMILES": "CCCCCCC/C=C/C(=O)N1C(=O)/C(=C(\\O)c2ccc(OCOCCOC)cc2)C(=O)C1CC(C)C (stereo not drawn)", "test system": "K12, K12", "MIC": "> 200 µg/mL"}
{"SMILES": "C/C(=C\\c1ccc(C#N)cc1)C(=O)Nc1ccc(C(=O)N[C@@H](CC(N)=O)C(=O)Nc2ccc(C(=O)Nc3ccc(C(=O)Nc4ccc(C(=O)O)cc4)c(O)c3OCC(C)C)cc2)cc1", "test system": "DSM1116", "MIC": "0.5 µg/mL"}
{"SMILES": "N=C(N)c1ccccc1OCc1ccc(COc2ccccc2C(=N)N)cc1", "assay": "broth dilution", "test system": "BW25113", "MIC": "> 200 µg/mL"}
{"SMILES": "O=C1NN=C(N=Cc2ccc(O)c(O)c2)C1=NNn1c(-c2ccccc2)nc2ccccc2c1=O", "assay": "broth dilution", "setting": "24 h", "MIC": "53.5 µM"}
{"SMILES": "CCCCCC(=O)Oc1c(C)c(O)c(C(=O)/C=C/c2ccccc2)c(OC)c1C", "assay": "broth dilution", "test system": "ATCC25922", "MIC": "5000 µg/mL"}
{"SMILES": "Cc1ccc2nc(-c3ccc(Cl)cc3)n(Cc3ccccc3)c2c1", "assay": "broth dilution", "test system": "ATCC25922", "MIC": "16 µg/mL"}
{"SMILES": "CCCCCCC/C=C/C(=O)N1C(=O)/C(=C(\\O)c2ccncc2)C(=O)C1CC(C)C (stereo not drawn)", "test system": "K12, K12", "MIC": "> 200 µg/mL"}
{"SMILES": "COc1ccc(-c2nc3ccc(C)cc3[nH]2)cc1O", "assay": "broth dilution", "test system": "ATCC25922", "MIC": "64 µg/mL"}
{"SMILES": "CCCCCCC#Cc1cncc(-c2nnc(SCc3ccc(C#N)cc3)n2C)c1", "MIC": "≥ 20 µg/mL"}
{"SMILES": "N=C(N)c1cccc(OCc2ccccc2COc2cccc(C(=N)N)c2)c1", "assay": "broth dilution", "test system": "BW25113", "MIC": "> 200 µg/mL"}
{"SMILES": "NC1CCCCc2c1[nH]c1cc(Cl)c(Cl)cc21 (stereo not drawn)", "assay": "broth dilution", "test system": "ATCC25922", "MIC": "8 µg/mL"}
{"SMILES": "CCCCCCC#Cc1cncc(-c2nnc(SCc3ccc(Cl)c(F)c3)n2C)c1", "MIC": "≥ 20 µg/mL"}
{"SMILES": "C[C@@H](O)[C@H]1C(=O)N2C(C(=O)O)=C(SCCN=CN)C[C@H]12", "assay": "broth dilution", "test system": "KCTC1682", "setting": "16 h", "MIC": "0.5 µM"}
{"SMILES": "N=C(N)c1ccc(OCc2ccc(COc3ccc(C(=N)N)cc3)cc2)cc1", "test system": "BW25113", "MIC": "≥ 200 µg/mL"}
{"SMILES": "O=C(CCCCCCCC[P+](c1ccccc1)(c1ccccc1)c1ccccc1)Nc1cc(O)c(O)c(O)c1.[Br-]", "assay": "broth dilution", "test system": "ATCC25922", "setting": "18 h", "MIC": "> 32 µg/mL"}
{"SMILES": "N=C(N)c1ccc(OCc2ccc(Br)cc2COc2ccc(C(=N)N)cc2)cc1", "assay": "broth dilution", "test system": "W3110", "MIC": "200 µg/mL"}
{"SMILES": "COc1c(C)c(OCc2ccccc2)c(C)c(O)c1C(=O)/C=C/c1ccccc1", "assay": "broth dilution", "test system": "ATCC25922", "MIC": "5000 µg/mL"}
